pIC50: −log10 of the molar value. Activity calls are given as the source filed them. The rule behind the calls is not given here.
Legend:
HEK293T [1] = assay: (§1) Metal chelating activity assessed as inhibition of human DMT1 expressed in HEK293T cells by measuring inhibition of radiolabeled 55Fe2+ uptake at 10 uM preincubated with compound for 5 mins followed by incubation with Fe2+ and radiolabeled 55Fe2+ for 15 mins at extracellular pH of 5.5 by scintillation counting analysis; type: cell-based; details: time 20.0 min
Outline: (§2)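 HEK293T cells were seeded 30,000/well and transiently transfected with DsRED-hDMT1 by Lipofectamine 24 h later; assays ran the next day. After a wash in uptake solution, cells got a 5 min compound preincubation, then 15 min RT uptake in pH 5.5 uptake solution with 100 μM ascorbate, Fe²⁺ and ⁵⁵Fe²⁺ (0.5 μCi/mL). An ice-cold pH 7.5 wash followed, then scintillation counting, with cpm converted to influx rates.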

HEK293T [2] = assay: as §1, with “ZIP8” for “DMT1”, “7.4” for “5.5”; type: cell-based; details: time 20.0 min
Outline: as §2, with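 “DsRED-hZIP8” for “DsRED-hDMT1”, “Cells” for “After a wash in uptake solution, cells”, “uptake” for “uptake in pH 5.5 uptake solution”, “ice-cold” for “ice-cold pH 7.5”, “counts” for “cpm”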

[3] = Metal chelating activity assessed as compound-Fe2+ complex formation by measuring precipitation at 10 uM incubated with radilolabeled-55Fe2+ for 15 mins in aqueous buffer of pH 7.4 by scintillation counting analysis
Outline: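 Uptake solution (pH 7.4) with 1 μM Fe2+, 100 μM ascorbic acid, 0.5 μCi/mL 55Fe2+ and 10 μM compound, incubated 15 min at RT in polypropylene tubes. Aliquots taken in quadruplicate for scintillation counting of remaining 55Fe2+.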

[4] = Metal chelating activity assessed as compound-Fe2+ complex formation at 20 uM preincubated with Fe2+ for 5 mins followed by calcein challenge in aqueous buffer of pH 5.5 and measured after 5 mins by calcein quenching assay; details: time 10.0 min
[5] = Metal chelating activity assessed as compound-Cd2+ complex formation by UV-Vis titration based analysis
[6] = Metal chelating activity assessed as compound-Cd2+ complex formation by measuring precipitation at 0.4 mM in aqueous buffer of pH 5.5 by isothermal titration calorimetry
Outline: (§3)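 Cadmium chloride titrated into 0.4 mM compound (from 10 mM DMSO stock) at 25 °C, stirring 750 rpm. Buffer was 20 mM HEPES/150 mM NaCl pH 7.5 or 20 mM MES/150 mM NaCl pH 5.5. First injection 0.4 μL, then 2 μL every 150 s. Buffer/DMSO control titrations run. Fit to a one-set-of-sites model, with fitting errors on KD.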

[7] = Metal chelating activity assessed as compound-Fe2+ complex formation by UV-Vis titration based analysis
[8] = target: T1, Natural resistance-associated macrophage protein 2 (Homo sapiens, UniProt P49281); assay: Inhibition of human DMT1 expressed in Xenopus oocytes assessed as inhibition of channel currents at -50 mV holding potential by two-electrode voltage clamp assay; type: cell-based; details: oocyte
T1 sequence (P49281 whole entry): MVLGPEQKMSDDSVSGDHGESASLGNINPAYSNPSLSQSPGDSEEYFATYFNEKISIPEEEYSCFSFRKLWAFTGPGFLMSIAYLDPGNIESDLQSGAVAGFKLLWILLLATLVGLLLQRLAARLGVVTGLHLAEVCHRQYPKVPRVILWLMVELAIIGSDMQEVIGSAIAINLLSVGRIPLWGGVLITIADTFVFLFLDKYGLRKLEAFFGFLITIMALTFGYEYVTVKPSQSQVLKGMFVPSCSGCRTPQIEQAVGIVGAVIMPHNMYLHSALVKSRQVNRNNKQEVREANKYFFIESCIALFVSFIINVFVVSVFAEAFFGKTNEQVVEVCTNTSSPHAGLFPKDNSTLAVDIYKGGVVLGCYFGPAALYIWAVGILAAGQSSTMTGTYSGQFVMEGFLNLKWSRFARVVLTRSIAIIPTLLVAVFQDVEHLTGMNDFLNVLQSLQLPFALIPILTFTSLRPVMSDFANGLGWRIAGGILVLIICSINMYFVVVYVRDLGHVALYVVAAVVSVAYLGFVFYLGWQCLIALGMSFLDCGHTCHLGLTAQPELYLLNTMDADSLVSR
Outline: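 Xenopus oocytes were injected with 20 ng hDMT1 cRNA and used 3–5 days later. Holding current at Vh −50 mV was recorded, low-pass filtered at 500 Hz and digitized at 5 kHz.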

[9] = Metal chelating activity assessed as compound-Cd2+ complex formation at ratio of 2:1 at 0.4 mM in aqueous buffer of pH 7.4 by isothermal titration calorimetry; outline: as §3
[10] = as §1, with “ZIP8” for “DMT1”, “uptake” for “uptake at 10 uM”, “7.4” for “5.5”; type: cell-based; details: HEK-293T
Outline: as §2, with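 “DsRED-hZIP8” for “DsRED-hDMT1”, “Cells” for “After a wash in uptake solution, cells”, “uptake” for “uptake in pH 5.5 uptake solution”, “ice-cold” for “ice-cold pH 7.5”, “counts” for “cpm”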

[11] = target: T1, Natural resistance-associated macrophage protein 2; assay: Inhibition of human DMT1 expressed in HEK293 cells assessed as inhibition of radiolabeled 55Fe2+ uptake incubated for 1 hr by microplate scintillation counting analysis; type: cell-based; details: in the assay text read “incubated for 15 mins” for “incubated for 1 hr”
Outline: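 HEK293 cells stably expressing DsRED-hDMT1 were cultured in DMEM with 10% FBS, 10 mM HEPES and 1 mM Na-pyruvate, and seeded 50,000/well 24 h ahead. Cells got a 5 min compound preincubation, then 15 min RT uptake at pH 5.5 with 100 μM ascorbate, Fe²⁺ and ⁵⁵Fe²⁺ (0.5 μCi/mL). After an ice-cold pH 7.5 wash, cells sat 1 h in scintillant. Counts were converted to influx rates and fitted with a 4-parameter sigmoid for IC50.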

[12] = Metal chelating activity assessed as compound-Fe2+ complex formation by measuring precipitation at 10 uM incubated with radilolabeled-55Fe2+ for 15 mins in aqueous buffer of pH 7.4 by scintillation counting analysis
[13] = target: T2, Natural resistance-associated macrophage protein 2 (Homo sapiens) (UniProt P49281); assay: Inhibition of human DMT1 expressed in Xenopus laevis oocytes assessed as reduction in radiolabeled 55Fe2+ uptake at 10 uM preincubated for 5 mins followed by incubation with Fe2+ and radiolabeled 55Fe2+ and measured after 10 mins by scintillation counting method relative to control; type: cell-based; details: Oocyte, time 15.0 min
T2 sequence (whole entry): T1 sequence (P49281 whole entry)
Outline: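 Xenopus oocytes injected with 20 ng hDMT1 cRNA, tested 3-5 days later, 10-15 oocytes per condition. 5 min RT in pH 5.5 transport medium with 10 μM compound, then 10 min with compound, 100 μM ascorbate, 1 μM Fe2+ and 0.5 μCi/mL 55Fe2+. Ice-cold rinse with 250 μM Fe2+, SDS solubilization, scintillation counting. Compound-free and non-injected oocytes run in parallel.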

[14] = target: T2, Natural resistance-associated macrophage protein 2 (Homo sapiens); assay: Inhibition of human DMT1 expressed in HEK293T cells by measuring inhibition of radiolabeled 55Fe2+ uptake at 10 uM preincubated with compound for 5 mins followed by incubation with Fe2+ and radiolabeled 55Fe2+ for 15 mins at extracellular pH of 5.5 by scintillation counting analysis; type: cell-based; details: time 20.0 min
Outline: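 HEK293T cells seeded at 30,000/well 48 h ahead and transiently transfected 24 h later with DsRED-hDMT1. After wash in uptake buffer, 5 min preincubation with compound, then 15 min at RT in pH 5.5 uptake solution with 100 μM ascorbic acid, Fe2+ and 55Fe2+ (0.5 μCi/mL). Ice-cold pH 7.5 wash, scintillation counting, cpm converted to influx rate.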

**Q.** With `Cc1cc(O)nc(-n2nc(C)cc2C)n1` as the compound, how does the Activity (HEK293T [1]) read?
**A.** Its Activity is “Active”.

**Q.** And the Activity (HEK293T [2])?
**A.** Its Activity is “Active”.

**Q.** What about the Activity [3] of the same compound?
**A.** The Activity was “inactive”.

**Q.** What about the Activity [4] of the same compound?
**A.** The Activity was “inactive”.

**Q.** For `Cc1cc(=O)[nH]c(-n2nc3c(c2C)CCCC3)n1`, which Activity [5] is on record?
**A.** The Activity was “inactive”.

**Q.** What about the Activity [6] of the same compound?
**A.** The Activity was “Active”.

**Q.** What about the Activity (HEK293T [1]) of the same compound?
**A.** Its Activity is “Active”.

**Q.** What about the Activity [7] of the same compound?
**A.** Its Activity is “inactive”.

**Q.** And the Activity (HEK293T [2])?
**A.** Its Activity is “Active”.

**Q.** What about the IC50 [8] of the same compound?
**A.** The IC50 was “Not Active”.

**Q.** What about the Activity [3] of the same compound?
**A.** The Activity was “Active”.

**Q.** What about the Activity [9] of the same compound?
**A.** Its Activity is “Active”.

**Q.** What about the Activity [4] of the same compound?
**A.** Its Activity is “Active”.

**Q.** And the pIC50 [10]?
**A.** Its pIC50 is 5.85.

**Q.** With `Cc1cc(=O)[nH]c(-n2nc(-c3ccccc3)cc2C)n1` as the compound, how does the inhibition (HEK293T [1]) read?
**A.** Its inhibition is under 20%.

**Q.** With `Cc1cc(=O)[nH]c(-n2nc(C)c(-c3ccccc3)c2C)n1` as the compound, how does the inhibition (HEK293T [1]) read?
**A.** The inhibition was under 20%.

**Q.** With `N=C(N)SCc1cccc(CSC(=N)N)c1` as the compound, how does the pIC50 [11] read?
**A.** Its pIC50 is 5.15.

**Q.** With `Cc1cc(=O)[nH]c(-n2nc(C)c(Cc3ccccc3)c2C)n1` as the compound, how does the inhibition (HEK293T [1]) read?
**A.** Its inhibition is under 20%.

**Q.** With `CCc1cc(=O)[nH]c(-n2[nH]c(C)cc2=O)n1` as the compound, how does the inhibition (HEK293T [1]) read?
**A.** Its inhibition is under 20%.

**Q.** What does the source list for `Cc1nn(-c2ccccn2)c(O)c1C(=O)Nc1cccc(C(F)(F)F)c1`?
**A.** Activity [12]: Active; Activity (HEK293T [1]): Active; Activity (HEK293T [2]): Active; Activity [3]: Active; Activity [4]: Active

**Q.** With `CCc1cc(=O)n(-c2nc(C)cc(=O)[nH]2)[nH]1` as the compound, how does the inhibition (HEK293T [1]) read?
**A.** The inhibition was under 20%.

**Q.** With `N=C(N)SCc1cccc2c1oc1c(CSC(=N)N)cccc12` as the compound, how does the inhibition [13] read?
**A.** The inhibition was 100%.

**Q.** And the inhibition [14]?
**A.** Its inhibition is “Active”.

**Q.** What about the Activity (HEK293T [2]) of the same compound?
**A.** The Activity was “inactive”.

**Q.** And the Activity [3]?
**A.** Its Activity is “inactive”.

**Q.** For `Cc1cc(=O)[nH]c(-n2[nH]c(C)c(Cc3ccccc3)c2=O)n1`, which inhibition (HEK293T [1]) is on record?
**A.** Its inhibition is under 20%.

**Q.** Which inhibition (HEK293T [1]) does the source give for `CCOC(=O)c1cnc(-n2[nH]c(C)cc2=O)[nH]c1=O` here?
**A.** The inhibition was under 20%.

**Q.** Which inhibition (HEK293T [1]) does the source give for `Cc1cc(=O)[nH]c(-n2nc3c(c2C)COCC3)n1` here?
**A.** The inhibition was under 20%.

**Q.** With `Cc1cc(C)nc(-n2nc(C)cc2C)n1` as the compound, how does the inhibition (HEK293T [1]) read?
**A.** Its inhibition is under 20%.

**Q.** With `Cc1cc(=O)[nH]c(-n2nc(C(C)(C)C)cc2C)n1` as the compound, how does the inhibition (HEK293T [1]) read?
**A.** The inhibition was under 20%.

**Q.** For `Cc1cc(=O)[nH]c(-n2[nH]c(C)c(C(=O)Nc3cccc(C(F)(F)F)c3)c2=O)n1`, which inhibition (HEK293T [1]) is on record?
**A.** The inhibition was under 20%.

**Q.** For `Cc1cc(=O)[nH]c(-n2nc3c(c2C)CNCC3)n1`, which inhibition (HEK293T [1]) is on record?
**A.** Its inhibition is under 20%.

**Q.** Which inhibition (HEK293T [1]) does the source give for `Cc1cc(=O)[nH]c(-n2nc3c(c2C)CCC3)n1` here?
**A.** The inhibition was under 20%.

Reference: ChEMBL document CHEMBL4699420, “Pyrazolyl-pyrimidones inhibit the function of human solute carrier protein SLC11A2 (hDMT1) by metal chelation” (RSC Med Chem, 2020)
